Assay results taken from ChEMBL document CHEMBL3227954, “Synthesis of imidazolidinediones and oxazolidinediones from cyclization of propargylureas and propargyl carbamates” (J Med Chem, 1979).
Calls of active or inactive are those of the source.

Tests used:
Mus musculus [1] = species on record: Mus musculus; assay: Anticonvulsant activity in mouse assessed as protection against maximal electroshock-induced seizures; assay type: functional
Mus musculus [2] = assay: Anticonvulsant activity in mouse assessed as protection against subcutaneous pentylenetetrazole-induced seizures; assay type: functional; details: sc
Method in brief: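 Mice screened in the NINCDS program for subcutaneous metrazole (pentylenetetrazole) seizure threshold (scMet) protection; ED50 taken as dose effective in 50% of test animals, in mg/kg.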

[3] = Toxicity in mouse; assay type: organism-based; details: in vivo
Method in brief: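 Toxicity in mice from the NINCDS screens, expressed as TD50: dose toxic in 50% of screens, in mg/kg.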

SMILES | Activity (Mus musculus [1]) | other results
CCN(CC)CCN1C(=O)NC(C)(C)C1=O | inactive | 
CCN(CC)CCN1C(=O)NC(c2ccccc2)(c2ccccc2)C1=O |  | ED50 (Mus musculus [1]): 80 mg/kg
CC1(C)OC(=O)N(C(C)(C)C)C1=O | inactive | 
CC1(C)NC(=O)N(C(C)(C)C)C1=O |  | ED50 (Mus musculus [2]): 130 mg/kg; TD50 [3]: 343 mg/kg
CC1(C)NC(=O)N(C23CC4CC(CC(C4)C2)C3)C1=O | inactive | 
Cc1ccc(S(=O)(=O)N2C(=O)NC(C)(C)C2=O)cc1 | inactive | 
CC(=O)N1C(=O)N(C(C)(C)C)C(=O)C1(C)C |  | TD50 [3]: ≤ 30 mg/kg
CCN(CC)CCN1C(=O)N(CCN(CC)CC)C(c2ccccc2)(c2ccccc2)C1=O | inactive | 
CN1C(=O)N(C(C)(C)C)C(=O)C1(C)C | inactive | 
